According to ChEMBL document CHEMBL2396655, “Design, synthesis, and biological evaluation of (E)-N-aryl-2-arylethenesulfonamide analogues as potent and orally bioavailable microtubule-targeted anticancer agents” (J Med Chem, 2013):
Values after ≈ are worked out from the molar mass of the structure shown. Active and inactive are the calls of the source. No cut-off for these calls is given here.

Columns and labels:
[1] = target: T1, Tubulin (Sus scrofa) (UniProt P02554+P02550); assay: Competitive binding affinity to pig brain tubulin vinblastine binding site at 0.1 to 100 uM after 1 hr by mass spectrophotometric analysis in presence of vinblastine
Outline: (§1)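 Porcine brain tubulin (1.0 mg/mL) in PIPES 80 mM, MgCl₂ 2 mM, EGTA 0.5 mM, pH 6.9, at 37 °C. […] Competitor was 0.1–100 μM for 1 h. Unbound ligand in the 30 kDa ultrafiltrate was measured by MS. Runs were in triplicate; IC50 came from a Hill fit.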

[2] = system: MIA PaCa-2; assay: Cytotoxicity against human MIAPaCa2 cells after 96 hrs by trypan blue exclusion assay; type: functional; settings: MIA PaCa-2, 96 h
Outline: (§2)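 Cells were grown in DMEM or RPMI with 10% FBS and plated at 2.5×10⁴ cells/well in 12-well dishes. Compounds were added 24 h later at various concentrations. After 96 h, viable cells were counted by trypan blue exclusion from duplicate wells. Results are the mean of two independent experiments.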

[3] = species: Bos taurus; assay: Inhibition of bovine brain tubulin assessed as destabilization of microtubule polymerization at 10 uM over 40 mins by spectrophotometric analysis
Outline: (§3)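 Purified bovine brain tubulin was incubated at 37 °C with 10 μM compound, DMSO or reference agents. Polymerization was followed as rising absorbance at 340 nm over 40 min. Data are representative of three independent experiments.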

[4] = system: HCT-15; assay: Cytotoxicity against human HCT15 cells after 96 hrs by trypan blue exclusion assay; type: functional; settings: HCT-15, 96 h; outline: as §2
[5] = system: BT-20; assay: Cytotoxicity against human BT20 cells after 96 hrs by trypan blue exclusion assay; type: functional; settings: BT-20, 96 h; outline: as §2
[6] = Cytotoxicity against human U87 cells after 96 hrs by sulforhodamine B assay; type: functional, cell-based, U-87MG ATCC; settings: U-87 MG
[7] = system: K562; assay: Cytotoxicity against human K562 cells after 96 hrs by trypan blue exclusion assay; type: functional, cell-based; settings: for GI50 / IC50: K562, 96 h; outline: as §2
[8] = system: A-431; assay: Cytotoxicity against human A431 cells after 96 hrs by trypan blue exclusion assay; type: functional; settings: A-431, 96 h; outline: as §2
[9] = system: LNCaP; assay: Cytotoxicity against human LNCAP cells after 96 hrs by trypan blue exclusion assay; type: functional; outline: as §2
[10] = system: BT-474; assay: Cytotoxicity against human BT474 cells after 96 hrs by trypan blue exclusion assay; type: functional; settings: BT-474, 96 h; outline: as §2
[11] = Solubility of the compound in water; type: physicochemical
[12] = system: NCI-H417; assay: Cytotoxicity against human NCI-N417 cells after 96 hrs by trypan blue exclusion assay; type: functional; settings: NCI-H417, 96 h
Outline: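 Cells grown in DMEM or RPMI with 10% FBS and 1 unit/mL penicillin-streptomycin, seeded in 12-well dishes at 2.5 ×10⁴ cells/mL/well. Compound added 24 h later at various concentrations. Viable cells counted by trypan blue exclusion from duplicate wells after 96 h. Value taken from dose-response curves of two independent experiments.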

[13] = system: MES-SA; assay: Resistance factor, ratio of GI50 for multidrug-resistant human MES-SA/Dx5 cells to GI50 for human MES-SA cells; type: functional
[14] = system: DU-145; assay: Cytotoxicity against human DU145 cells after 96 hrs by trypan blue exclusion assay; type: functional, cell-based; settings: for GI50 / IC50: DU-145, 96 h; outline: as §2
[15] = Growth inhibition of human MES-SA cells; type: functional
[16] = Growth inhibition of multidrug-resistant human MES-SA/Dx5 cells; type: functional
[17] = system: MCF7; assay: Cytotoxicity against human MCF7 cells after 96 hrs by trypan blue exclusion assay; type: functional; settings: MCF7, 96 h; outline: as §2
[18] = target: T1, Tubulin (Sus scrofa); assay: Competitive binding affinity to pig brain tubulin paclitaxel binding site at 0.1 to 100 uM after 1 hr by mass spectrophotometric analysis in presence of paclitaxel and GTP; outline: as §1
[19] = system: 2008; assay: Growth inhibition of human 2008 cells; type: functional
[20] = species: Bos taurus; assay: Effect on bovine brain tubulin assessed as stabilization of microtubule polymerization at 10 uM over 40 mins by spectrophotometric analysis; outline: as §3
[21] = Growth inhibition of paclitaxel-resistant human 2008/17/4 cells; type: functional
Outline: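 Cells grown in DMEM or RPMI with 10% FBS and penicillin-streptomycin, seeded at 2.5 × 10⁴ cells/mL/well; compound added 24 h later over a concentration range. After 96 h, viable cells counted by trypan blue exclusion in duplicate wells. GI₅₀ is the concentration giving 50% growth inhibition, reported as mean ± SD of two independent experiments.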

[22] = system: 2008; assay: Resistance factor, ratio of GI50 for paclitaxel-resistant human 2008/17/4 cells to GI50 for human 2008 cells; type: functional
[23] = Cytotoxicity against human Caco2 cells after 1 hr by Alamar Blue assay; type: cell-based; settings: Caco-2 cells, read-out: LD50
[24] = system: OVCAR-3; assay: Cytotoxicity against human OVCAR3 cells after 96 hrs by trypan blue exclusion assay; type: functional; settings: OVCAR-3, 96 h; outline: as §2
[25] = Cytotoxicity against human H80 cells after 96 hrs by trypan blue exclusion assay; type: functional; settings: H80, 96 h; outline: as §2
[26] = Cytotoxicity against human NAMALWA cells after 96 hrs by trypan blue exclusion assay; type: functional; settings: NAMALVA; outline: as §2
[27] = system: CEM/C2; assay: Growth inhibition of multidrug-resistant human CEM/C2 cells; type: functional
[28] = system: CCRF-CEM; assay: Growth inhibition of human CEM cells; type: functional
[29] = system: CCRF-CEM; assay: Resistance factor, ratio of GI50 for multidrug-resistant human CEM/C2 cells to GI50 for human CEM cells; type: functional
[30] = Cytotoxicity against human RF48 cells after 96 hrs by trypan blue exclusion assay; type: functional; settings: RF48, 96 h; outline: as §2
[31] = system: PC-3; assay: Cytotoxicity against human PC3 cells after 96 hrs by trypan blue exclusion assay; type: functional; settings: PC-3, 96 h; outline: as §2
[32] = system: MOLT-4; assay: Cytotoxicity against human MOLT4 cells after 96 hrs by trypan blue exclusion assay; type: functional; settings: MOLT-4, 96 h; outline: as §2
[33] = system: HCT-116; assay: Cytotoxicity against human HCT116 cells after 96 hrs by trypan blue exclusion assay; type: functional; settings: HCT-116, 96 h; outline: as §2
[34] = system: Daudi; assay: Cytotoxicity against human Daudi cells after 96 hrs by trypan blue exclusion assay; type: functional; outline: as §2
[35] = system: T47D; assay: Cytotoxicity against human T47D cells after 96 hrs by trypan blue exclusion assay; type: functional; outline: as §2
[36] = system: SK-OV-3; assay: Cytotoxicity against human SKOV3 cells after 96 hrs by trypan blue exclusion assay; type: functional; settings: SK-OV-3, 96 h; outline: as §2
[37] = system: NCI-H187; assay: Cytotoxicity against human NCI-H187 cells after 96 hrs by trypan blue exclusion assay; type: functional; settings: NCI-H187, 96 h; outline: as §2

SMILES | inhibition [3] | GI50 [5] | IC50 [6] | Activity [7] | GI50 [7] | IC50 [7] | GI50 [8] | GI50 [9] | GI50 [12] | Activity [14] | GI50 [14] | IC50 [14] | other results
CC[C@]1(O)C[C@H]2CN(CCc3c([nH]c4ccccc34)[C@@](C(=O)OC)(c3cc4c(cc3OC)N(C=O)[C@H]3[C@@](O)(C(=O)OC)[C@H](OC(C)=O)[C@]5(CC)C=CCN6CC[C@]43[C@@H]65)C2)C1 | – | – | – | – | – | – | – | – | – | – | – | – | Activity [1]: Active
CC(=O)O[C@@]12CO[C@@H]1C[C@H](O)[C@@]1(C)C(=O)[C@H](O)C3=C(C)[C@@H](OC(=O)[C@H](O)[C@@H](NC(=O)OC(C)(C)C)c4ccccc4)C[C@@](O)([C@@H](OC(=O)c4ccccc4)[C@H]21)C3(C)C | – | – | – | – | – | – | – | – | – | – | – | – | Activity [18]: Active
CC(=O)O[C@H]1C(=O)[C@@]2(C)[C@H]([C@H](OC(=O)c3ccccc3)[C@]3(O)C[C@H](OC(=O)[C@H](O)[C@@H](NC(=O)c4ccccc4)c4ccccc4)C(C)=C1C3(C)C)[C@]1(OC(C)=O)CO[C@@H]1C[C@@H]2O [PACLITAXEL] | – | – | – | – | – | – | – | – | – | – | – | – | GI50 [19]: 0.003 µM; Activity [20]: Active; RatioGI50 [13]: 190; GI50 [21]: 2 µM; RatioGI50 [22]: 600; GI50 [15]: 0.004 µM; GI50 [16]: 0.75 µM
O=c1cc[nH]c(=S)[nH]1 [THIOURACIL] | – | – | – | – | – | – | – | – | – | – | – | – | CC50 at 1 h [23]: > 1000 µM
COc1cc(OC)c(/C=C/S(=O)(=O)Nc2ccc(OC)c(O)c2)c(OC)c1 | – | 0.25 µM | 0.026 µM | Dose-dependent effect | 0.015 µM | 0.015 µM | 0.6 µM | 0.05 µM | 0.01 µM | Dose-dependent effect | 0.05 µM | 0.03 µM | GI50 [24]: 0.1 µM; GI50 [25]: 0.025 µM; GI50 [26]: 0.025 µM
CC[C@@]1(O)C(=O)OCc2c1cc1n(c2=O)Cc2cc3ccccc3nc2-1 [CAMPTOTHECIN] | – | – | – | – | – | – | – | – | – | – | – | – | GI50 [27]: 1 µM; GI50 [28]: 0.002 µM; RatioGI50 [29]: 500
COc1ccc(NS(=O)(=O)/C=C/c2c(OC)cc(OC)cc2OC)cc1 | – | 0.25 µM | 0.229 µM | Dose-dependent effect | 0.075 µM | 0.075 µM | 0.03 µM | 0.1 µM | 0.05 µM | Dose-dependent effect | 0.075 µM | 0.2 µM | GI50 [2]: 0.1 µM; GI50 [24]: 0.1 µM; GI50 [4]: 0.1 µM; GI50 [10]: 0.25 µM; GI50 [25]: 0.1 µM; GI50 [30]: 0.025 µM; GI50 [31]: 0.1 µM; GI50 [26]: 0.1 µM; GI50 [32]: 0.1 µM; GI50 [33]: 0.1 µM; GI50 [34]: 0.1 µM; GI50 [35]: 0.1 µM; GI50 [36]: 0.1 µM; GI50 [37]: 0.1 µM

Continued, in another order:

inhibition [3] | SMILES | GI50 [5] | IC50 [6] | Activity [7] | GI50 [7] | IC50 [7] | GI50 [8] | GI50 [9] | GI50 [12] | Activity [14] | GI50 [14] | IC50 [14] | other results
Active | COc1cc(OC)c(/C=C/S(=O)(=O)Nc2ccc(OC)c(NC(C)(C)C(=O)O)c2)c(OC)c1 | 0.1 µM | 0.09 µM | Dose-dependent effect | 0.01 µM | 0.005 µM | 0.15 µM | 0.1 µM | 0.03 µM | Dose-dependent effect | 0.15 µM | 0.07 µM | GI50 [2]: 0.08 µM; GI50 [4]: 0.2 µM; GI50 [10]: 0.15 µM; solubility [11]: 10000 µg/mL (≈ 20.8 mM); RatioGI50 [13]: 1.3; GI50 [15]: 0.07 µM; GI50 [16]: 0.09 µM; GI50 [17]: 0.08 µM
Active | COC(=O)Nc1nc2cc(C(=O)c3cccs3)ccc2[nH]1 | – | – | – | – | – | – | – | – | – | – | – | –
Active | COc1cc(OC)c(/C=C/S(=O)(=O)Nc2ccc(OC)c(NCC(=O)O)c2)c(OC)c1 | – | – | Dose-dependent effect | – | 0.02 µM | – | – | – | Dose-dependent effect | – | 0.4 µM | solubility [11]: 10000 µg/mL (≈ 22.1 mM)
